Measured values taken from ChEMBL document CHEMBL4152216, “Syntheses and anti-pancreatic cancer activities of rakicidin A analogues” (Eur J Med Chem, 2018).

Tests used:
PANC-1 [1] = experiment: Inhibition of tumorsphere formation in human PANC1 cells assessed as reduction in number of tumor spheres at 0.25 uM after 7 days; type: functional
Outline: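 Tumorsphere formation: single-cell PANC-1 suspensions were plated in ultra-low-attachment wells at 2,000 cells/mL in Complete MammoCult medium, with compound at 0.25 µM. Tumorspheres were counted after 7 days. Three repeats, mean ± SEM.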

PANC-1 [2] = experiment: Cytotoxicity against human PANC1 cells after 72 hrs under hypoxic condition by MTT assay; type: functional, cell-based; details: PANC-1, 72 h
Outline: (§1)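 PANC-1, PATU8988T and ASPC-1 cells were grown in DMEM with 10% FBS at 37 °C and 5% CO2, then seeded at 4000 cells/well. Compounds were added at various concentrations after 6 h. Normoxic plates stayed at 37 °C, 5% CO2. Hypoxic plates went into a chamber purged 10 min with 5% CO2/1% O2/94% N2, sealed, at 37 °C. After 72 h, MTT was added for 4 h, formazan dissolved in DMSO and read at 570 nm. IC50 is the mean ± SD of three independent experiments.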

PANC-1 [3] = experiment: Antitumor activity against human PANC1 cells xenografted in BALB/c nude mouse assessed as reduction in tumor initiating cell frequency at 0.1 to 0.25 uM measured after 7 days; type: functional
Outline: (§2)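 PANC-1 cells were treated in vitro with compound (ADR at 0.5 µM) for 48 h, collected, and injected subcutaneously at limiting cell doses into 5-week-old female BALB/c nude mice. Tumor formation rate was scored after 7 days. Tumor-initiating frequency was derived by limiting-dilution analysis with Poisson statistics against vehicle.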

PANC-1 [4] = experiment: Cytotoxicity against human PANC1 cells after 72 hrs under normoxic condition by MTT assay; type: functional, cell-based; details: PANC-1, 72 h; outline: as §1
ASPC1 [5] = experiment: Selectivity index, ratio of IC50 against human Aspc-1 cells under normoxic condition to IC50 for human Aspc-1 cells under hypoxic condition; type: functional
Outline: (§3)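 Hypoxic selectivity index is IC50 (normoxia)/IC50 (hypoxia). Both IC50s come from the 72 h MTT assay in the same cell line, run under normoxia (37 °C, 5% CO2) or a sealed 1% O2/5% CO2/94% N2 chamber, each the mean of three independent experiments.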

ASPC1 [6] = experiment: Potency index, ratio of […] for rakicidin A to IC50 for test compound for cytotoxicity against human Aspc-1 cells after 72 hrs under hypoxic condition by MTT assay; type: functional
PaTu 8988t [7] = experiment: Selectivity index, ratio of IC50 against human PA-TU-8988T cells under normoxic condition to IC50 for human PA-TU-8988T cells under hypoxic condition; type: functional; outline: as §3
Danio rerio = experiment: Toxicity in zebrafish xenografted with human PANC1 cells at 50 uM after 2 days by fluorescence microscopy; type: organism-based; details: 48 h
PANC-1 [8] = experiment: Inhibition of cancer stem cell population of human PANC1 cells assessed as CD24+/CD44+/ESA+ cell population level at 0.15 uM after 48 hrs by flow cytometric analysis (reference value: 1.7%); type: functional; parameters: scale not given: the % may be the effect or the level left
PANC-1 [9] = experiment: Antitumor activity against human PANC1 cells xenografted in zebrafsh yolk assessed as tumor growth inhibition at 0.005 uM after 2 days by fluorescence microscopy; type: functional
Outline: (§4)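 About 300 PANC-1 cells were microinjected into the yolk of 2 dpf wild-type AB zebrafish, which were held at 35 °C to 3 dpf. Fish were then randomized to 6-well plates, 30 per well, and dosed once with compound at 0.005–50 µM. Gemcitabine 66.7 µM served as positive control and 10% aqueous castor oil as blank. After 2 days at 35 °C, 15 fish per group were imaged by fluorescence microscopy. Inhibition (%) = (1 − S(sample)/S(blank)) × 100, mean ± SEM, n = 15.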

[10] = molecular target: T1, Aldehyde dehydrogenase, mitochondrial (Homo sapiens) (UniProt P05091); experiment: Inhibition of ALDH in human PANC1 cells assessed as aldefluor positive cells at 0.2 uM after 72 hrs by aldefluor assay (reference value: 12.5%); type: cell-based; parameters: scale not given: the % may be the effect or the level left
T1 sequence (whole entry): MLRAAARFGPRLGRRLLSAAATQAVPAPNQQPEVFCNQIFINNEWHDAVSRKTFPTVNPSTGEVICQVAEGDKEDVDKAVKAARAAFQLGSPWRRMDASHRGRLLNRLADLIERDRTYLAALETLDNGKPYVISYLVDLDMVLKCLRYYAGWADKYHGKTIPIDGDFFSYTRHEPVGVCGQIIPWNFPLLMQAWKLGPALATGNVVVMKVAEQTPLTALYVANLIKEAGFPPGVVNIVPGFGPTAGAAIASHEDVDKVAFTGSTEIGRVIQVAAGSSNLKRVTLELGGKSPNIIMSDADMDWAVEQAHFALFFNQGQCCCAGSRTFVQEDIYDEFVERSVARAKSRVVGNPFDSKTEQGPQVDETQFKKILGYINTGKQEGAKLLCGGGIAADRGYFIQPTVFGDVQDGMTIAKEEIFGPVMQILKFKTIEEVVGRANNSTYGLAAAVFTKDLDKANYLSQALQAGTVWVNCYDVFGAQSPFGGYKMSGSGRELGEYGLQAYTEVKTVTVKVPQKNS
Outline: (§5)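 PANC-1 cells were seeded at 5×10^4 cells/well and exposed after 6 h to compound (0.2 µM; ADR 0.5 µM) for 72 h. Living cells were suspended in assay buffer and incubated with Aldefluor substrate for 60 min at 37 °C. A parallel sample received substrate plus the ALDH inhibitor DEAB as negative control. Readout was percentage of ALDH+ cells, mean ± SEM, n = 3.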

PANC-1 [11] = experiment: Antitumor activity against human PANC1 cells xenografted in zebrafsh yolk assessed as tumor growth inhibition at 0.5 uM after 2 days by fluorescence microscopy; type: functional; outline: as §4
PaTu 8988t [12] = experiment: Cytotoxicity against human PA-TU-8988T cells after 72 hrs under normoxic condition by MTT assay; type: functional, cell-based; outline: as §1
PANC-1 [13] = experiment: Antitumor activity against human PANC1 cells xenografted in zebrafsh yolk assessed as tumor growth inhibition at 0.05 uM after 2 days by fluorescence microscopy; type: functional; outline: as §4
[14] = molecular target: T1, Aldehyde dehydrogenase, mitochondrial (Homo sapiens); experiment: Inhibition of ALDH in human PANC1 cells assessed as aldefluor positive cells at 0.2 uM after 72 hrs in presence of DEAB by aldefluor assay (reference value: 0.455%); type: cell-based; parameters: scale not given: the % may be the effect or the level left; outline: as §5
PANC-1 [15] = experiment: Antitumor activity against human PANC1 cells xenografted in zebrafsh yolk assessed as tumor growth inhibition at 5 uM after 2 days by fluorescence microscopy; type: functional; outline: as §4
PANC-1 [16] = experiment: Selectivity index, ratio of IC50 against human PANC1 cells under normoxic condition to IC50 for human PANC1 cells under hypoxic condition; type: functional; outline: as §3
PANC-1 [17] = experiment: Antitumor activity against human PANC1 cells xenografted in zebrafsh yolk assessed as tumor growth inhibition at 50 uM after 2 days by fluorescence microscopy; type: functional; outline: as §4
ASPC1 [18] = experiment: Cytotoxicity against human Aspc-1 cells after 72 hrs under hypoxic condition by MTT assay; type: functional, cell-based; details: ASPC1, 72 h; outline: as §1
PaTu 8988t [19] = experiment: Cytotoxicity against human PA-TU-8988T cells after 72 hrs under hypoxic condition by MTT assay; type: functional, cell-based; outline: as §1
ASPC1 [20] = experiment: Cytotoxicity against human Aspc-1 cells after 72 hrs under normoxic condition by MTT assay; type: functional, cell-based; details: ASPC1, 72 h; outline: as §1
[21] = molecular target: T1, Aldehyde dehydrogenase, mitochondrial (Homo sapiens); experiment: Inhibition of ALDH in human PANC1 cells assessed as aldefluor positive cells at 0.5 uM after 72 hrs by aldefluor assay (reference value: 12.5%); type: cell-based; parameters: scale not given: the % may be the effect or the level left; outline: as §5
PANC-1 [22] = experiment: Increase in tumor initiating cell frequency in human PANC1 cells xenografted in BALB/c nude mouse at 0.5 uM measured after 7 days; type: cell-based; details: in vivo, 168 h; outline: as §2
[23] = molecular target: T1, Aldehyde dehydrogenase, mitochondrial (Homo sapiens); experiment: Inhibition of ALDH in human PANC1 cells assessed as aldefluor positive cells at 0.5 uM after 72 hrs in presence of DEAB by aldefluor assay (reference value: 0.455%); type: cell-based; parameters: scale not given: the % may be the effect or the level left; outline: as §5
PANC-1 [24] = experiment: Antitumor activity against human PANC1 cells xenografted in zebrafsh yolk assessed as tumor growth inhibition at 66.7 uM after 2 days by fluorescence microscopy; type: functional; outline: as §4

Compound | IC50 (PANC-1 [2]) | IC50 (PANC-1 [4]) | Ratio IC50 (ASPC1 [5]) | Ratio IC50 (PaTu 8988t [7]) | Activity (Danio rerio) | Activity (PANC-1 [8]) | TGI (PANC-1 [9]) | TGI (PANC-1 [11]) | IC50 (PaTu 8988t [12]) | TGI (PANC-1 [13]) | TGI (PANC-1 [15]) | Ratio IC50 (PANC-1 [16]) | TGI (PANC-1 [17]) | IC50 (ASPC1 [18]) | IC50 (PaTu 8988t [19]) | IC50 (ASPC1 [20]) | also measured
C=C1/C=C/C(=O)N(C)CC(=O)N[C@@H](CC(=O)NC2CC2)C(=O)O[C@@H]([C@H](C)CCCCCCCCCCCCCC)[C@H](C)C(=O)N1 | 24 nM | 130 nM | 12.27 | 8.3 | Non-Toxic | 0.5% | 15% | 5% | 200 nM | 10% | 22% | 5.25 | 45% | 22 nM | 24 nM | 270 nM | fold change (FC) (PANC-1 [1]): 8.7; fold change (FC) (PANC-1 [3]): 19; Ratio IC50 (ASPC1 [6]): 4; Activity [10]: 5.84%; Activity [14]: 0.746%
C=C1/C=C/C(=O)N(C)CC(=O)NCC(=O)O[C@@H]([C@H](C)CCCCCCCCCCCCCC)[C@H](C)C(=O)N1 | 310 nM | 2480 nM | 8.6 | 5.67 | Non-Toxic |  | 14% | 6% | 2470 nM | -2% | 26% | 7.93 | 47% | 490 nM | 440 nM | 4170 nM | 
COc1cccc2c1C(=O)c1c(O)c3c(c(O)c1C2=O)C[C@@](O)(C(=O)CO)C[C@@H]3O[C@H]1C[C@H](N)[C@H](O)[C@H](C)O1.Cl [DOXORUBICIN HYDROCHLORIDE] | 1700 nM | 480 nM | 0.78 |  |  | 8.9% |  |  |  |  |  | 0.29 |  | 2000 nM |  | 1600 nM | Activity [21]: 18.8%; fold change (FC) (PANC-1 [22]): 1.6; Activity [23]: 0.964%
Nc1ccn([C@@H]2O[C@H](CO)[C@@H](O)C2(F)F)c(=O)n1 [GEMCITABINE] | 1700 nM | 400 nM |  |  |  | 1.4% |  |  |  |  |  | 0.24 |  |  |  |  | TGI (PANC-1 [24]): 55%
